Data from ChEMBL document CHEMBL1122207, “Antitumor agents. 2. Bisguanylhydrazones of anthracene-9,10-dicarboxaldehydes” (1982).

Key:
Type in all cases: functional
[1] = species on record: Mus musculus; experiment: Cures is the number of survivors of the total treated mice (6) with P-388 leukemia, at 30 days.
Method in brief: (§1)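 BDF1 or CDF1 mice given 10^6 ascitic P-388 leukemia cells ip, then treated ip on days 1, 5 and 9. Cures are survivors over total treated at 30 days.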

[2] = species on record: Mus musculus; experiment: Number of survivors of the total treated mice with B-16 melanoma, at 60 days.
Method in brief: (§2)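 BDF1 mice were implanted ip with a homogenate from 0.05 g of B-16 melanoma and dosed ip on days 1-9. Cures are survivors over total at 60 days.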

[3] = tested on: Mus musculus; experiment: Percent increase in median life span of BDF1 mice with P-388 leukemia at dose 6.25 mg/kg administered intraperitoneally; settings: BDF1, P388, ip, route intraperitoneal
[4] = tested on: Mus musculus; experiment: Percent increase in median life span of BDF1 mice with B-16 melanoma at dose 3 mg/kg administered intraperitoneally; settings: BDF1, B16, ip, route intraperitoneal
Method in brief: (§3)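 BDF1 mice were implanted ip with a homogenate from 0.05 g of B-16 melanoma. Ip dosing ran on days 1-9, starting 24 h after implant, in dose-response studies following NCI protocols. The read-out was percent increase in life span (ILS). T/C ≥125% was taken as significant.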

[5] = species on record: Mus musculus; experiment: Anticancer activity measured as the number of survivors of the total treated mice with P-388 leukemia at 30 days.; method in brief: as §1
[6] = tested on: Mus musculus; experiment: Percent increase in median life span of BDF1 mice with B-16 melanoma at dose 6.00 mg/kg administered intraperitoneally; settings: BDF1, B16, ip, route intraperitoneal; method in brief: as §3
[7] = species on record: Mus musculus; experiment: Cures is the number of survivors of the total treated mice (10) with B-16 melanoma, at 60 days.; method in brief: as §2
[8] = tested on: Mus musculus; experiment: Percent increase in median life span of BDF1 mice with P-388 leukemia at dose 100 mg/kg administered intraperitoneally; settings: BDF1, P388, ip, route intraperitoneal
[9] = tested on: Mus musculus; experiment: Percent increase in median life span of BDF1 mice with B-16 melanoma at dose 50 mg/kg administered intraperitoneally; settings: BDF1, B16, ip, route intraperitoneal; method in brief: as §3
[10] = tested on: Mus musculus; experiment: Percent increase in median life span of BDF1 mice with P-388 leukemia at dose 12.5 mg/kg administered intraperitoneally; settings: BDF1, P388, ip, route intraperitoneal
[11] = tested on: Mus musculus; experiment: Percent increase in median life span of BDF1 mice with B-16 melanoma at dose 6 mg/kg administered intraperitoneally; settings: BDF1, B16, ip, route intraperitoneal; method in brief: as §3
[12] = species on record: Mus musculus; experiment: Cures is the number of survivors of the total treated mice (17) with L-1210 leukemia, at 30 days.
[13] = species on record: Mus musculus; experiment: Cures is the number of survivors of the total treated mice (20) with B-16 melanoma, at 60 days.; method in brief: as §2
[14] = species on record: Mus musculus; experiment: Cures is the number of survivors of the total treated mice (20) with Colon 26, at 60 days.
[15] = species on record: Mus musculus; experiment: Cures is the number of survivors of the total treated mice (42) with P-388 leukemia, at 30 days.; method in brief: as §1
[16] = species on record: Mus musculus; experiment: Cures is the number of survivors of the total treated mice (10) with P-388 leukemia, at 30 days.; method in brief: as §1
[17] = species on record: Mus musculus; experiment: Cures is the number of survivors of the total treated mice (10) with advanced B-16 melanoma, at 30 days.
[18] = tested on: Mus musculus; experiment: Cures is the number of survivors of the total treated mice (6) with advanced L-1210 leukemia; treatment day +2 iv
Method in brief: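 Advanced L-1210 leukemia, treated iv once on day +2 relative to tumor inoculation.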

[19] = tested on: Mus musculus; experiment: Percent increase in median life span of BDF1 mice with B-16 melanoma at dose 6 mg/kg administered intraperitoneally; range 98-122%; 1-9 days of ip treatment relative to tumor inoculation; settings: BDF1, B16, ip, route intraperitoneal; method in brief: as §3
[20] = tested on: Mus musculus; experiment: Percent increase in median life span of BDF1 mice with Colon 26 at dose 6.2 mg/kg administered intraperitoneally; Range is 114-150%; 1, 5, 9 days of ip treatment relative to tumor inoculation; settings: BDF1, Colon 26, ip, 216 h, route intraperitoneal
[21] = tested on: Mus musculus; experiment: Percent increase in median life span of BDF1 mice with L-1210 leukemia at dose 12.5 mg/kg administered intraperitoneally; 1, 5, 9 days of ip treatment relative to tumor inoculation; settings: BDF1, L1210, ip, 216 h, route intraperitoneal
Method in brief: (§4)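 BDF1 or CDF1 mice given 10^6 ascitic leukemia cells ip, then dosed ip on days 1, 5 and 9. Read-out is percent increase in life span versus untreated controls. Cures were scored as survivors/total at 30 days; when cures reached 50% or more, the run was extended until a specific ILS could be calculated. T/C ≥125% counted as significant.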

[22] = tested on: Mus musculus; experiment: Percent increase in median life span of BDF1 mice with P-388 leukemia at dose 12.5 mg/kg administered intraperitoneally; 1, 5, 9 days of ip treatment relative to tumor inoculation; settings: BDF1, P388, ip, 216 h, route intraperitoneal; method in brief: as §4
[23] = tested on: Mus musculus; experiment: Percent increase in median life span of BDF1 mice with advanced B-16 melanoma at dose 12.5 mg/kg administered intraperitoneally; 5, 9, 13 days of ip treatment relative to tumor inoculation; settings: BDF1, B16, ip, 312 h, route intraperitoneal
[24] = species on record: Mus musculus; experiment: Percent increase in median life span of BDF1 mice with advanced L-1210 leukemia
[25] = tested on: Mus musculus; experiment: Percent increase in median life span of BDF1 mice with advanced P-388 leukemia at dose 12.5 mg/kg administered intraperitoneally; 4, 8, 12 days of ip treatment relative to tumor inoculation; settings: P388, ip, 288 h, route intraperitoneal
[26] = tested on: Mus musculus; experiment: Percent increase in median life span of BDF1 mice with madison lung 109 leukemia administered intraperitoneally
[27] = tested on: Mus musculus; experiment: Percent tumor inhibition at non-lethal dose was determined in BDF1 mice with madison lung 109 leukemia; 1, 5, 9 days of sc treatment relative to tumor inoculation
[28] = tested on: Mus musculus; experiment: Percent increase in median life span of BDF1 mice with B-16 melanoma at dose 1.5 mg/kg administered intraperitoneally; settings: BDF1, B16, ip, route intraperitoneal; method in brief: as §3
[29] = tested on: Mus musculus; experiment: Percent increase in median life span of BDF1 mice with P-388 leukemia at dose 25 mg/kg administered intraperitoneally; settings: BDF1, P388, ip, route intraperitoneal
[30] = tested on: Mus musculus; experiment: Percent increase in median life span of BDF1 mice with P-388 leukemia at dose 50 mg/kg administered intraperitoneally; settings: BDF1, P388, ip, route intraperitoneal

## C/N=C(\NC)N/N=C/c1c2ccccc2c(/C=N/N/C(=N/C)NC)c2ccccc12
[1]
  Cures: 1
[2]
  Cures: 0
[3]
  ILS at 6.25 mg/kg: 118%
[4]
  ILS at 3 mg/kg: 111%

## CN(C)CCC/N=C(\S)N/N=C/c1c2ccccc2c(/C=N/N/C(S)=N/CCCN(C)C)c2ccccc12.Cl.Cl
[2]
  Cures: 0
[5]
  Cures: 0
[6]
  ILS at 6 mg/kg: 77%
[3]
  ILS at 6.25 mg/kg: 100%

## Cl.Cl.Fc1cccc2c(/C=N/NC3=NCCN3)c3c(F)cccc3c(/C=N/NC3=NCCN3)c12
[1]
  Cures: 1
[7]
  Cures: 5
[8]
  ILS at 100 mg/kg: 140%
[9]
  ILS at 50 mg/kg: 194%

## CN(C)C(=N)N/N=C/c1c2ccccc2c(/C=N/N=C(\N)N(C)C)c2cc(Cl)ccc12.Cl.Cl
[2]
  Cures: 0
[5]
  Cures: 0
[10]
  ILS at 12.5 mg/kg: 82%
[11]
  ILS at 6 mg/kg: 39%

## C(=N\NC1=NCCN1)/c1c2ccccc2c(/C=N/NC2=NCCN2)c2ccccc12 [BISANTRENE]
[12]
  Cures: 0
[13]
  Cures: 2
[14]
  Cures: 6
[15]
  Cures: 17
[1]
  Cures: 0
[16]
  Cures: 2
[17]
  Cures: 2
[18]
  Cures: 0
[19]
  ILS at 6 mg/kg: 122%
[20]
  ILS at 6.2 mg/kg: 114%
[21]
  ILS at 12.5 mg/kg: 62%
[22]
  ILS at 12.5 mg/kg: 137%
[23]
  ILS at 12.5 mg/kg: 54%
[24]
  ILS: 48%
[25]
  ILS at 12.5 mg/kg: 76%
[26]
  ILS: <25%
[27]
  Inhibition: 20%

## CN1CCCN=C1N/N=C/c1c2ccccc2c(/C=N/NC2=NCCCN2C)c2ccccc12.Cl.Cl
[1]
  Cures: 1
[2]
  Cures: 0
[28]
  ILS at 1.5 mg/kg: 80%
[3]
  ILS at 6.25 mg/kg: 148%

## Cl.Cl.N=C(N)N/N=C/c1c2ccccc2c(/C=N/N=C(N)N)c2ccccc12
[1]
  Cures: 3
[2]
  Cures: 0
[29]
  ILS at 25 mg/kg: 132%
[4]
  ILS at 3 mg/kg: 67%

## Cl.Cl.Clc1cccc2c(/C=N/NC3=NCCN3)c3ccccc3c(/C=N/NC3=NCCN3)c12
[1]
  Cures: 3
[7]
  Cures: 3
[28]
  ILS at 1.5 mg/kg: 153%
[3]
  ILS at 6.25 mg/kg: 186%

## CN(C)CCCCC/N=C(\S)N/N=C/c1c2ccccc2c(/C=N/N/C(S)=N/CCCCCN(C)C)c2ccccc12.Cl.Cl
[2]
  Cures: 0
[5]
  Cures: 0
[6]
  ILS at 6 mg/kg: 97%
[29]
  ILS at 25 mg/kg: 48%

## Cl.Cl.N=C(N/N=C/c1c2ccccc2c(/C=N/NC(=N)Nc2ccccc2)c2ccccc12)Nc1ccccc1
[2]
  Cures: 0
[5]
  Cures: 0
[30]
  ILS at 50 mg/kg: 67%
[11]
  ILS at 6 mg/kg: 50%
